A selection: hits, their analogues and other compounds. The true share with any hit is near 2.9%.
NS3 helicase inh: HCV NS3 helicase inhibition; NS3 helicase DNA unwinding, Cy5 molecular beacon fluorescence; inhibition, % at 10.9 µM; 290,000 compounds, 0.56% hits; AID 1800;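 active = inhibition above the mean of all tested compounds plus 3 SD, set per campaign, cut at about 35% in these data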;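 also: 0% = DMSO wells and 100% = thioflavine S control wells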
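Measured by: Cy5 fluorescence, 0 and 60 min reads / Assay system: NS3 helicase fragment of HCV / Control set: low DMSO, high thioflavine S at 110 µM / Times: 1 h reaction at 25 °C, ATP-initiated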
core dimer inh: blocks dimerization of HCV core protein | 300,000 compounds, 0.33% hits | TR-FRET GST/Flag-core106 dimerization, 1536-well | inhibition, % at 5 µM;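 active = inhibition above the mean of all tested compounds plus 3 SD, set per screening campaign, cut at about 45% in these data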
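Test system: GST/Flag-tagged HCV core106 proteins; Medium: KF-containing HEPES buffer, pH 7.45, DTT, CHAPS, BSA; Times: compound-protein-antibody incubation 4 h at 22.5 °C; Detection: TR-FRET 671 and 617 nm emission; Benchmarks: wells lacking GST-core106 and wells with excess unlabelled core106.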
PRMT1 inh: PRMT1 (human) inhibition, primary screen | Q99873 | recombinant PRMT1, activity-based probe fluorescence polarization | inhibition, % at 2.79 µM | 370,000 compounds, 1.3% hits;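 active = inhibition above about 21% made by adding two undisclosed values, limit read from the data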
APOBEC3A inh: inhibitors of human APOBEC3A DNA deaminase | recombinant A3A, FAM/TAMRA ssDNA deamination fluorescence | inhibition, % at 20 µM | 330,000 compounds, 0.41% hits;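 active = at least 40% inhibition at 20 µM here, with at most 30% in a related deaminase screen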;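 also: plate controls were A3A with DMSO for no effect and wells lacking A3A enzyme for full effect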
Target sequence (P31941 whole entry, looked up): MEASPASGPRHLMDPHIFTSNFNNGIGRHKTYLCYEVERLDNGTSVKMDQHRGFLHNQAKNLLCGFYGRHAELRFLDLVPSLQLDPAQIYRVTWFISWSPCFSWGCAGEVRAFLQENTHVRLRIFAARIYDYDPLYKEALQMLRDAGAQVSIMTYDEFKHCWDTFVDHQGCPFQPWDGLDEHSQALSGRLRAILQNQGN
A3G deaminase: APOBEC3G (human) deaminase inhibition | 330,000 compounds, 0.28% hits | recombinant A3G, ssDNA deamination FAM/TAMRA fluorescence | Q9HC16 | inhibition, % at 20 µM;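 active = inhibition of at least 40% at 20 µM, with no more than 30% in the related APOBEC3A deaminase screen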;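 also: plate controls were DMSO wells with A3G for no effect and wells lacking A3G enzyme for full effect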
Target sequence (Q9HC16 whole entry, looked up): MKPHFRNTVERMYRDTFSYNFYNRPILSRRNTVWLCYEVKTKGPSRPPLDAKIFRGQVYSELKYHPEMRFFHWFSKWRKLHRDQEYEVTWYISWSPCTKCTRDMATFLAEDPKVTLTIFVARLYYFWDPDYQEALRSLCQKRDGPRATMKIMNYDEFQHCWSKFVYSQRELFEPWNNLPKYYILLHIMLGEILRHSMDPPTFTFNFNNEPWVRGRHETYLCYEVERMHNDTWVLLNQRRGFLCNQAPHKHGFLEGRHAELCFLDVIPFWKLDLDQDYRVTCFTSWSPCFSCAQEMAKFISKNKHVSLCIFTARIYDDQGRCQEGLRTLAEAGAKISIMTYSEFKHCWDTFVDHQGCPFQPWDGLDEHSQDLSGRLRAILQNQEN
ABHD5-PLIN5 inh: ABHD5-PLIN5 protein interaction inhibition. Q00G26+Q8WTS1. Split G. princeps luciferase complementation, luminescence, 4 h. inhibition, % at 4 µM. 360,000 compounds, 0.78% hits. AID 602281;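 active = inhibition above the mean inhibition across every tested compound plus 3 SD, cut at about 22% in these data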;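 also: 0% = DMSO only wells and the 100% control is not disclosed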
APOBEC3A confirm: APOBEC3A (human) deaminase inhibition, confirmed | shares compounds with APOBEC3A inh | recombinant A3A, ssDNA deaminase UDG fluorescence assay | inhibition, % at 20 µM | 1,400 compounds, 63% hits;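 active = inhibition reaching a set limit, 80% of the first screen's cutoff, at 20 µM in any replicate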;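 also: plate controls were DMSO wells with A3A for no effect and wells lacking A3A enzyme for full effect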
UDG A3A counter: counter-screen for APOBEC3A inhibitors: UDG; UDG counterscreen, FAM/TAMRA uracil oligo fluorescence; shares compounds with APOBEC3A inh; inhibition, % at 20 µM; 1,000 tested, under 10 active; AID 504714; call rule not given here
Starred values were filed as active, the others as inactive; · = no result given.

SMILES	NS3 helicase inh	core dimer inh	PRMT1 inh	APOBEC3A inh	A3G deaminase	ABHD5-PLIN5 inh	APOBEC3A confirm	UDG A3A counter
COC(C(=O)Nc1ccc(Cl)cc1C)c1ccccc1 (stereo not drawn)	3.8	4.6	-2.8	52.5*	12.0	1.2	11.6	·
Nc1cc(N)nc(SCC(=O)Nc2ccc(Br)cc2Cl)n1	·	-9.4	1.3	58.4*	17.5	13.1	55.6*	-2.0
C=CCNS(=O)(=O)NC(=O)C1=C(N2CCCC2)COC1=O	·	·	-1.1	-0.3	-3.3	16.8	·	·
CCC(=O)Nc1cc(C(=O)O)ccc1S(=O)(=O)c1ccc(C)cc1	14.2	-5.1	20.1	46.6*	9.7	-0.1	51.9*	0.3
NC(=O)C[n+]1cccc(C(=O)Nc2ccccc2)c1	0.6	-0.8	-5.3	76.2*	18.9	3.5	77.5*	-1.5
O=C(NCCCn1ccnc1)c1ccccc1Cl	-6.5	0.9	0.4	-3.1	-7.9	2.8	·	·
Cc1ccncc1CNC(=O)c1ccccc1	·	·	-1.8	·	·	4.3	·	·
O=C(NCC(c1ccco1)N1CCc2ccccc2C1)c1cccc(Br)c1 (stereo not drawn)	·	3.9	4.5	-2.1	-6.7	-7.7	·	·
CNC(=O)C1Cc2c(-c3ccccc3Oc3ccccc3)ccnc2O1 (stereo not drawn)	·	·	-0.7	·	·	3.1	·	·
O=C(O)CCn1c2c(c3ccccc31)CCCC2	10.1	-5.6	1.6	0.5	-6.8	-6.2	·	·
Cc1ccc(C(=O)/C=C/c2ccccc2)o1	-3.8	2.2	0.4	-4.0	-1.9	15.4	·	·
CCN(CC)S(=O)(=O)c1ccc(C(=O)NCc2n[nH]c(=S)n2-c2ccccc2OC)cc1	12.1	-1.3	-0.5	-3.8	16.0	-2.4	·	·
Cc1cccc2nc(C(=O)Nc3cc(Cl)ccc3-n3cncn3)cn12	·	·	3.4	49.1*	8.5	-0.3	35.9*	-1.2
COc1ccc2ccccc2c1C=Nn1c(-c2n[nH]c3c2CCC3)n[nH]c1=S	·	·	2.7	·	·	·	·	·
O=C(O)CSc1c(-c2ccccc2)c2cc(Cl)ccc2[nH]c1=O	7.8	-19.5	2.2	-1.8	-5.8	-0.3	·	·
O=C1CSC(=Nc2ccc(O)cc2)N1c1ccc(O)cc1	-0.8	-5.0	4.9	-3.9	-6.2	3.6	·	·
COc1ccc(CCCC(=O)Nc2cc(C)ccc2OC)cc1	-0.9	-5.7	0.1	59.9*	11.2	-8.9	28.3	·
CCn1c(=O)c(C(=O)CN2CCN(S(=O)(=O)c3ccc(C)cc3C)CC2)c(N)n(Cc2ccccc2)c1=O	-48.4	4.6	-0.8	44.5*	6.8	5.4	2.2	·
O=c1oc2cc(O)c(Cl)cc2c2ccccc12	-2.3	15.8	1.7	-3.6	-8.1	4.7	·	·
O=c1[nH]c(=S)[nH]c2c1C(c1ccc(Cl)cc1)OC(CCc1ccccc1)C2 (stereo not drawn)	·	·	6.2	·	·	-10.7	·	·
CN1CCC(N(C)S(=O)(=O)c2ccc(NC(=O)COc3ccc(F)cc3)cc2)CC1	·	-2.9	2.9	63.9*	13.3	1.7	58.4*	-2.3
COc1ccc2[nH]c(C)c(C(=O)CN3CCN(C/C=C/c4ccccc4)CC3)c2c1	-79.0	-4.0	-5.2	0.9	-4.4	6.5	·	·
Cn1c(SCC(=O)NC(C)(C)C)nnc1-c1cccc(NC(=O)c2ccccc2F)c1	-1.5	1.8	-0.6	45.2*	16.4	5.9	24.1	·
CCc1cccc(C)c1NC(=O)c1cc(=O)[nH]c2ccc(S(=O)(=O)N3CCOCC3)cc12	·	·	-2.0	42.7*	3.1	2.0	34.6*	-2.5
CCc1n(CC(O)COC2CCCCC2)c2ccccc2[n+]1C (stereo not drawn)	2.1	9.1	-3.8	66.6*	20.2	-3.8	71.0*	-1.9
SMILES	NS3 helicase inh	core dimer inh	PRMT1 inh	APOBEC3A inh	A3G deaminase	ABHD5-PLIN5 inh	APOBEC3A confirm	UDG A3A counter
CC(=O)Nc1cccc(C(=O)OCC(=O)Nc2c(C)nn(-c3ccccc3)c2C)c1	·	1.8	2.4	52.4*	0.5	5.6	2.4	·
COC(=O)CCCCCCCCC(O)C[N+]1(C)CCOCC1 (stereo not drawn)	4.5	1.3	-4.4	53.2*	23.1	-2.2	77.6*	-2.8
C=CCn1c(CCCNC(=O)CCC)nc2ccccc21	8.0	-1.2	-3.9	47.3*	-0.7	1.8	-3.3	-0.2
COC(=O)C[C@@H]1CC[C@@H](NS(=O)(=O)c2ccc(OC)cc2)[C@@H](CO)O1	·	·	1.3	·	·	0.8	·	·
C=CCn1c(NC(=O)c2ccc(C)cc2)c(C#N)sc1=N	2.9	-0.6	3.1	56.3*	24.1	10.0	70.7*	0.6
N#Cc1ccc(CN2CCN(C(=O)Cn3nc(C(N)=O)c4ccccc4c3=O)CC2)cc1	1.6	-6.5	1.3	57.7*	6.2	-4.1	25.5	·
COC(=O)c1ccc(N2NC(=O)/C(=C/c3ccc(-c4ccc(Cl)c(C(=O)O)c4)o3)C2=O)cc1	9.1	·	18.5	59.4*	27.2	6.4	70.0*	-2.7
COc1ccc(CNC(=O)Cn2nc([N+](=O)[O-])c(Br)c2C)cc1OC	15.8	0.1	-4.4	0.4	5.0	-2.0	·	·
Cc1csc(NC(=O)CSc2nnc(-c3cc(C)on3)o2)n1	5.9	-5.0	18.0	1.4	-0.6	-5.4	·	·
CCN1C(=NCCCOC(C)C)N[C@@H](c2ccccc2)[C@H](C(=O)OC)[C@H]1C	·	·	6.9	43.7*	13.7	-2.1	60.6*	-2.0
CCOC(=O)[C@]12CCCCC/C=C\1N(Cc1ccc(OC)cc1)C(=O)[C@H]2CC(=O)NCC1CCCCC1	·	·	-1.4	·	·	·	·	·
COc1ccc(Cl)cc1C(=O)NNC(=O)c1csc(N2CCOCC2)n1	·	-0.1	-0.7	40.6*	-5.5	4.1	-3.6	2.7
O=C(C1CCN(c2cncnc2)CC1)N1CCCC1	·	·	-1.2	·	·	·	·	·
Cc1ccccc1N=C1NC(=O)/C(=C/c2cccn2-c2cccc(C(=O)O)c2)S1	30.4	·	4.9	49.7*	5.8	·	42.9*	-2.8
CCCn1c(C(O)c2ccc(OC)cc2)nc2ccccc21 (stereo not drawn)	2.4	7.8	1.1	-0.7	-6.2	-3.8	·	·
COC(=O)CCCCCCCCCC[N+]1(C)CCCCC1	-5.1	-3.0	-2.2	43.6*	22.3	4.3	85.4*	1.6
CC(C)(C)OC(=O)NN1CC(=O)N2[C@@H](Cc3c([nH]c4ccccc34)C2(C)C)C1=O	-5.9	-2.8	1.4	-4.0	-5.9	-2.4	·	·
CCN1C(=NCCc2ccccn2)N[C@@H](c2cccc(F)c2)C(C(=O)OC)=C1C	13.7	-12.2	0.9	47.6*	5.4	5.8	63.3*	-1.5
CCn1c(=S)sc2c(=O)n(-c3ccccc3)c(=S)[nH]c21	13.8	3.3	6.5	5.8	-14.2	4.9	·	·
